Legend:
[1] = tested on: A549; experiment: Cytotoxicity against human lung carcinoma, A549 cells; type: functional, cell-based
Summary of the method: (§1)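 Dose-response proliferation assay over 0.16 to 20 µM (final) in tissue-culture plates. Cells were incubated 72 h at 37 °C in 5% CO2, and inhibition was read as Alamar Blue conversion by fluorescence at excitation/emission 544/590 nm.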

[2] = species: Rattus norvegicus; experiment: Inhibition of blood vessel growth in rat aorta at 10 ug/mL; type: functional
Summary of the method: (§2)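 In vitro angiogenesis assay using rat aorta blood vessel fragments, with compounds dissolved in DMSO. The read-out is percent inhibition of blood vessel growth at each fixed test concentration.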

[3] = tested on: CTLL; experiment: Cytotoxicity against murine cytotoxic T cells, CTLL2; type: functional, cell-based; details: Mus musculus; summary of the method: as §1
[4] = tested on: A-375; experiment: Cytotoxicity against human melanoma, A375 cells; type: functional, cell-based; summary of the method: as §1
[5] = tested on: Ramos; experiment: Cytotoxicity against human Burkitt lymphoma, RAMOS cells; type: functional, cell-based; summary of the method: as §1
[6] = tested on: BT-20; experiment: Cytotoxicity against human breast carcinoma, BT20 cells; type: functional, cell-based; summary of the method: as §1
[7] = tested on: BUD-8; experiment: Cytotoxicity against human fibroblast, BUD8 cells; type: functional, cell-based; summary of the method: as §1
[8] = tested on: HCT-15; experiment: Cytotoxicity against human colon carcinoma, HCT15 cells; type: functional, cell-based; summary of the method: as §1
[9] = tested on: TF-1; experiment: Cytotoxicity against human erythroleukemia TF1 cells; type: functional, cell-based; summary of the method: as §1
[10] = tested on: HepG2; experiment: Cytotoxicity against human hepatoma, HEPG2 cells; type: functional, cell-based; summary of the method: as §1
[11] = species: Rattus norvegicus; experiment: Inhibition of blood vessel growth in rat aorta at 1 ug/mL; type: functional; summary of the method: as §2
[12] = tested on: Daudi; experiment: Cytotoxicity against human Burkitt lymphoma, DAUDI cells; type: functional, cell-based; summary of the method: as §1
[13] = tested on: MES-SA/Dx5; experiment: Cytotoxicity against human uterine sarcoma, MES-SA-Dx5 cells derived from MES-SA; type: functional, cell-based; summary of the method: as §1
[14] = species: Rattus norvegicus; experiment: Inhibition of blood vessel growth in rat aorta at 100 ug/mL; type: functional; summary of the method: as §2
[15] = tested on: KHOS/NP; experiment: Cytotoxicity against human osteosarcoma, KHOS-NP cells; type: functional, cell-based; summary of the method: as §1
[16] = tested on: PA-1; experiment: Cytotoxicity against human ovarian teratocarcinoma, PA1 cells; type: functional, cell-based; summary of the method: as §1
[17] = tested on: MAT-Ly-Lu; experiment: Cytotoxicity against rat prostate carcinoma, MatLyLu cells; type: functional, cell-based; summary of the method: as §1
[18] = tested on: HT-1376; experiment: Cytotoxicity against human bladder carcinoma, HT1376 cells; type: functional, cell-based; summary of the method: as §1
[19] = tested on: HEK293; experiment: Cytotoxicity against HEK293 cells; type: functional, cell-based; details: Homo sapiens; summary of the method: as §1
[20] = tested on: MES-SA; experiment: Cytotoxicity against human uterine sarcoma, MES-SA cells; type: functional, cell-based; summary of the method: as §1
[21] = tested on: A-431; experiment: Cytotoxicity against human epidermoid carcinoma, A431 cells; type: functional, cell-based; summary of the method: as §1
[22] = species: Rattus norvegicus; experiment: Inhibition of blood vessel growth in rat aorta at 0.1 ug/mL; type: functional; summary of the method: as §2
[23] = tested on: MCF7; experiment: Cytotoxicity against human breast carcinoma, MCF7 cells; type: functional, cell-based; summary of the method: as §1

Row | SMILES | IC50 [1] [µM] | inhibition at 10 µg/mL [2] [%] | IC50 [3] [µM] | IC50 [4] [µM] | IC50 [5] [µM] | IC50 [6] [µM] | IC50 [7] [µM] | IC50 [8] [µM] | IC50 [9] [µM] | inhibition at 1 µg/mL [11] [%] | IC50 [12] [µM] | IC50 [13] [µM] | inhibition at 100 µg/mL [14] [%] | IC50 [15] [µM] | IC50 [16] [µM] | IC50 [17] [µM] | IC50 [18] [µM] | IC50 [20] [µM] | IC50 [21] [µM] | inhibition at 0.1 µg/mL [22] [%] | other results
1 | COc1ccc(/C=C(/CN2CCCC[C@H]2C)c2ccc(O)cc2)cc1OC | > 20 | 65 | > 20 | > 20 | > 20 | > 20 | > 20 | > 20 | > 20 | 43 | > 20 | > 20 | 100 | > 20 | > 20 | > 20 | > 20 | > 20 | > 20 | – | IC50 [10]: > 20 µM; IC50 [19]: > 20 µM
2 | COc1ccc(/C(=C\c2ccc(OC)c(OC)c2)CN2CCCC[C@@H]2C)cc1 | > 20 | 43 | > 20 | > 20 | > 20 | > 20 | > 20 | > 20 | > 20 | 68 | > 20 | > 20 | 100 | > 20 | > 20 | > 20 | > 20 | > 20 | > 20 | 22 | IC50 [10]: > 20 µM; IC50 [19]: > 20 µM
3 | COc1ccc(/C(=C\c2ccc(OC)c(OC)c2)CN2CCCC[C@H]2C)cc1 | > 20 | 62 | > 20 | > 20 | > 20 | > 20 | > 20 | > 20 | > 20 | 59 | > 20 | > 20 | 100 | > 20 | > 20 | > 20 | > 20 | > 20 | > 20 | 36 | IC50 [10]: > 20 µM; IC50 [19]: > 20 µM
4 | COc1ccc2ccc3cc(OC)c(OC)cc3c2c1 | > 20 | 42 | 17.5 | > 20 | > 20 | > 20 | > 20 | > 20 | > 20 | – | > 20 | > 20 | 83 | > 20 | > 20 | > 20 | > 20 | > 20 | > 20 | – | IC50 [23]: > 20 µM
5 | COc1ccc2c(CN3CCCC[C@@H]3C)cc3cc(OC)c(OC)cc3c2c1 | 11.2 | 100 | 7.61 | 8.96 | > 20 | 10.2 | > 20 | 7.82 | 7.2 | 42 | 9.08 | 11.7 | 100 | 12.3 | 7.38 | 15 | 9.68 | 10.1 | 8.12 | 17 | IC50 [10]: 8.12 µM; IC50 [19]: 15.5 µM
6 | COc1ccc2c(CN(C)C)cc3cc(OC)c(OC)cc3c2c1 | 17 | 100 | 3.39 | 7.1 | 16.6 | 7.38 | > 20 | 8.27 | 6.75 | 22 | 15.7 | 16.8 | – | 17.1 | 4.16 | 17.3 | 7.88 | 9.1 | 5.37 | 7 | IC50 [23]: 18.6 µM
7 | COc1ccc2c3c(c4cc(OC)c(OC)cc4c2c1)C[C@H]1CCCCN1C3 [CRYPTOPLEURINE] | 0.003 | – | – | 0.003 | 0.003 | 0.003 | 0.006 | 0.003 | – | – | 0.002 | 0.003 | – | 0.01 | 0.002 | 0.003 | 0.004 | 0.003 | 0.003 | – | IC50 [23]: 0.003 µM
8 | COc1ccc2c(CN3CCCC[C@H]3C)cc3cc(OC)c(OC)cc3c2c1 | 12 | 100 | 8.1 | 10.1 | 15.5 | 10.9 | > 20 | 8.33 | 7.65 | 48 | 12 | 8.46 | – | 14 | 7.27 | 15 | 9.51 | 9.04 | 8.09 | 29 | IC50 [10]: 7.27 µM; IC50 [19]: 17.1 µM
9 | COc1cc2cc(CN3CCCC[C@@H]3C)c3ccc(O)cc3c2cc1OC | 16.6 | 74 | 9.09 | 11.2 | 18.2 | 13.7 | 18.2 | 8.41 | 9.8 | 58 | 13.5 | 11.8 | 100 | 15.4 | 8 | > 20 | 8.31 | 14.1 | 13.8 | 35 | IC50 [10]: 8.33 µM; IC50 [19]: 14.8 µM
10 | COc1cc2cc(CN3CCCC[C@H]3C)c3ccc(O)cc3c2cc1OC | 15.2 | 85 | 8.1 | 9.38 | – | 11.6 | – | 7.97 | 8.4 | 47 | – | – | 100 | 13.4 | – | > 20 | 6.04 | – | 20 | 18 | –
11 | COc1ccc(/C=C(/CN2CCCC[C@@H]2C)c2ccc(O)cc2)cc1OC | > 20 | 42 | > 20 | > 20 | > 20 | > 20 | > 20 | > 20 | > 20 | 53 | > 20 | > 20 | 100 | > 20 | > 20 | > 20 | > 20 | > 20 | > 20 | 31 | IC50 [10]: > 20 µM; IC50 [19]: > 20 µM

— ChEMBL document CHEMBL1148553, “C8c-C15 monoseco-analogues of the phenanthroquinolizidine alkaloids julandine and cryptopleurine exhibiting potent anti-angiogenic properties” (Bioorg Med Chem Lett, 2006)
